# Assay results from different studies.
# Compare with care: the assays were run in different laboratories.
# CHRM1: Muscarinic acetylcholine receptor M1 (CHRM1, Homo sapiens, UniProt P11229)
SMILES,target,test,test system,conditions,measurement,value
Cc1cc(N2CCNCC2)nc2ccccc12,CHRM1,"ligand displacement, radioligand",,cell membranes,Ki,> 31600 nM
C[N+]1(C)CCC(OC(=O)C(c2ccccc2)c2ccccc2)CC1,CHRM1,"ligand displacement, radioligand",,,IC50,4.67 nM
COc1cc(C(=O)N2CC[C@@H](O)[C@@H](N)C2)cc2nc(-c3cc4ccccc4n3CC3CC3)n(C)c12,CHRM1,"calcium signal, agonist",,,EC50,5010 nM
CCc1cc(/C(C)=N/OCc2ccc(C3CCCCC3)c(C(F)(F)F)c2)ccc1CN1CC(C(=O)O)C1,"Cytochrome P450 3A4 (CYP3A4, Homo sapiens, UniProt P08684)","enzyme activity, inhibitor","human, liver microsomes","20 min, midazolam probe",IC50,> 1100 nM
CC(C)=CCC/C(C)=C/CC/C(C)=C/CSc1ccccc1C(=O)O,"4,4'-diapophytoene synthase (Staphylococcus aureus, UniProt A9JQL9)","enzyme activity, inhibitor",,,Ki,110 nM
CSCC[C@H](NC(=O)[C@@H](NC(=O)[C@@H](N)Cc1ccc(O)cc1)C(C)C)C(=O)NCC(=O)N[C@@H](Cc1c[nH]cn1)C(=O)O,"Melanocortin receptor 3 (Mus musculus, UniProt P33033)","reporter gene, agonist",,,EC50,> 100000 nM
N[C@@H](CCP(=O)(O)O)C(=O)O,"Metabotropic glutamate receptor 8 (Grm8, Rattus norvegicus, UniProt P70579)","calcium signal, agonist",,,EC50,58.9 nM
CC(C)C[C@H](NC(=O)[C@H](Cc1ccccc1)NC(=O)c1cnccn1)B(O)O,"Chymase (CMA1, Homo sapiens, UniProt P23946)","enzyme activity, inhibitor",,,IC50,4700 nM
CC(C)C[C@H]1C(=O)N2CCC[C@H]2[C@]2(O)O[C@](NC(=O)[C@@H]3C=C4c5cccc6[nH]cc(c56)C[C@H]4N(C)C3)(C(C)C)C(=O)N12,"Solute carrier organic anion transporter family member 1B1 (SLCO1B1, Homo sapiens, UniProt Q9Y6L6)","transporter uptake, inhibitor, fluorescence",CHO,"30 min, pH 7.4",IC50,800 nM
CC(=O)[C@@]1(O)CC[C@H]2[C@@H]3C=C(Cl)C4=CC(=O)[C@@H]5C[C@@H]5[C@]4(C)[C@H]3CC[C@@]21C,"Progesterone receptor (PGR, Homo sapiens, UniProt P06401)",enzyme activity,,,IC50,3 nM
N[C@@H](C[C@]1(C(=O)O)C[C@H]2OC[C@@H](O)[C@@H](O)[C@H]2O1)C(=O)O,"Glutamate receptor ionotropic, kainate 3 (Rattus norvegicus, UniProt P42264, F446Y)","ligand displacement, radioligand",,,Ki,547 nM
CCCCN1CCC(COC(=O)c2cc(Cl)c(N)c3c2OCCO3)CC1,"5-hydroxytryptamine receptor 4 (HTR4, Homo sapiens, UniProt Q13639)","ligand displacement, radioligand",,,Ki,0.1 nM
CC(C)[C@@H]1NC(=O)[C@H](CO)NC(=O)[C@H](CO)NC(=O)[C@H](CO)N(C)C(=O)[C@H](CC(=O)O)NC(=O)[C@H](CO)NC(=O)[C@H](Cc2ccccc2)NC(=O)CSC[C@@H](C(=O)NCC(N)=O)NC(=O)[C@H](CC(N)=O)NC(=O)[C@H](CCCNC(=N)N)NC(=O)[C@H](C)NC(=O)[C@H](Cc2ccc(-c3ccccc3)cc2)NC(=O)[C@H](CC(N)=O)NC(=O)[C@@H]2CCCN2C1=O,"E3 ubiquitin-protein ligase Mdm2 (MDM2, Homo sapiens, UniProt Q00987)","ligand displacement, TR-FRET",,,Ki,> 8060 nM
CC(C)[C@H](N)C(=O)N1CCC[C@H]1B(O)O,"Lysosomal Pro-X carboxypeptidase (PRCP, Homo sapiens, UniProt P42785)","enzyme activity, inhibitor",,,IC50,50300 nM
CC[C@H](C)[C@H](NC(=O)[C@H](CCCNC(=N)N)NC(=O)[C@H](CCCCN)NC(=O)[C@@H]1CCCN1C(=O)[C@@H](N)CC(C)C)C(=O)N[C@@H](C)C(=O)O,"N-terminal Xaa-Pro-Lys N-methyltransferase 1 (Homo sapiens, UniProt Q9BV86)","binding, ITC",,pH 7.5,Kd,48000 nM
Cc1cc(C)nc(Nc2ncc(C(=O)NCCc3c(C)[nH]c4ccccc34)cn2)c1,"Cytochrome P450 1A2 (CYP1A2, Homo sapiens, UniProt P05177)","enzyme activity, inhibitor","human, liver microsomes",,IC50,16000 nM
COC(=O)C1=CCCN(C)C1,"Acetyl-CoA acetyltransferase, mitochondrial (Homo sapiens, UniProt P24752)","enzyme activity, inhibitor",,,IC50,~11100 nM
